ED50, Highest nontoxic dose and LD50 data for eight compounds are collected here from ChEMBL document CHEMBL1124517, “Nucleosides of azathioprine and thiamiprine as antiarthritics” (J Med Chem, 1989).

The species entered for data set [1] is Rattus norvegicus. Briefly: Antiarthritic activity in rat determined by adjuvant arthritis assay in rat. It counts as functional. The method in brief: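 Female Lewis rats, starting weight 190 ± 10 g, adjuvant-induced arthritis. Compound milled into rodent diet, dosed as mg/kg/day in diet from the day of adjuvant injection for 14 days. Arthritic score and weight change assessed on day 16. ED50 is the dose giving a 50% reduction in arthritic score relative to untreated animals.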

For data set [2], the species on record is Rattus norvegicus. Briefly: Compound was tested for dose at which there was no significant weight loss in rat at day 16. The data set is classed as functional. The method in brief:
(§1)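 Female Lewis rats (starting weight 190 ± 10 g) with adjuvant-induced arthritis. Compound was milled into rodent chow and given in the diet (mg/kg/day) from the day of adjuvant injection for 14 days. Weight change and deaths were scored on day 16. The highest nontoxic dose was the highest dose without significant weight loss. LD50 was the dietary dose killing 50% by day 16. Some values are approximate, from two dose levels.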

For data set [3], the species on record is Rattus norvegicus. As to the kind of experiment: Compound was tested for lethal dose at day 16 against rat. It counts as ADME, organism-based. The following applies: in vivo. The method in brief:
as §1

As for `Cn1cnc([N+](=O)[O-])c1Sc1nc(N)nc2c1ncn2[C@H]1C[C@H](O)[C@@H](CO)O1`, the ED50 in data set [1] was 38 mg kg-1 (day in diet)-1. In addition, the Highest nontoxic dose in data set [2] is given as 50 mg kg-1 (day in diet)-1. Besides, the LD50 in data set [3] is 100 mg kg-1 (day in diet)-1.
`Cn1cnc([N+](=O)[O-])c1Sc1nc(N)nc2[nH]cnc12` [THIAMIPRINE]: the 50% effective dose (ED50) in data set [1] is 19 mg kg-1 (day in diet)-1. For the same compound, the Highest nontoxic dose in data set [2] is listed as 30 mg kg-1 (day in diet)-1. Also, the LD50 in data set [3] is 60 mg kg-1 (day in diet)-1.
In the case of `Cn1cnc([N+](=O)[O-])c1Sc1ncnc2nc[nH]c12` [AZATHIOPRINE], in data set [1], the median effective dose (ED50) is reported as 21 mg kg-1 (day in diet)-1. For the same compound, the Highest nontoxic dose in data set [2] is recorded as 48 mg kg-1 (day in diet)-1. The LD50 in data set [3] is 150 mg kg-1 (day in diet)-1.
As to `Sc1ncnc2nc[nH]c12` [MERCAPTOPURINE ANHYDROUS], the ED50 in data set [1] is recorded as 20 mg kg-1 (day in diet)-1. For the same compound, the Highest nontoxic dose in data set [2] is reported as 20 mg kg-1 (day in diet)-1. Moreover, in data set [3], the 50% lethal dose (LD50) is recorded as 25 mg kg-1 (day in diet)-1.
With `Cn1cnc([N+](=O)[O-])c1Sc1nc(N)nc2c1ncn2[C@@H]1O[C@H](CO)[C@@H](O)[C@H]1O`, in data set [1], the ED50 was 36 mg kg-1 (day in diet)-1. Besides, the Highest nontoxic dose in data set [2] was 50 mg kg-1 (day in diet)-1. Moreover, in data set [3], the LD50 is 50 mg kg-1 (day in diet)-1.
Turning to `Cn1cnc([N+](=O)[O-])c1Sc1ncnc2c1ncn2[C@@H]1O[C@H](CO)[C@@H](O)[C@H]1O`, the ED50 in data set [1] is given as 68 mg kg-1 (day in diet)-1. Besides, the Highest nontoxic dose in data set [2] was 180 mg kg-1 (day in diet)-1. Further, the median lethal dose (LD50) in data set [3] is 200 mg kg-1 (day in diet)-1.
In the same order, the values of `Nc1nc2nc[nH]c2c(=S)[nH]1` [THIOGUANINE] are 10 mg kg-1 (day in diet)-1, 10 mg kg-1 (day in diet)-1 and 20 mg kg-1 (day in diet)-1.
As for `Cn1cnc([N+](=O)[O-])c1Sc1ncnc2c1ncn2[C@H]1C[C@H](O)[C@@H](CO)O1`, the ED50 in data set [1] is 64 mg kg-1 (day in diet)-1. The Highest nontoxic dose in data set [2] is on record as 100 mg kg-1 (day in diet)-1. The LD50 in data set [3] is listed as > 270 mg kg-1 (day in diet)-1.
